Experimental findings from ChEMBL document CHEMBL5154878, “Potent Inhibition of SARS-CoV-2 nsp14 N7-Methyltransferase by Sulfonamide-Based Bisubstrate Analogues” (J Med Chem, 2022) are described below.

The structures appear in SMILES notation. Active and inactive are the calls of the source. The calls are words filed in the database; no cut-off is given here. Some results are limits rather than exact numbers.

The target in experiment [1] is Replicase polyprotein 1ab (Severe acute respiratory syndrome coronavirus 2, UniProt P0DTD1). Put plainly: Inhibition of N7-MTase activity of SARS-CoV-2 N-terminus hexahistidine tag nsp14 expressed in Escherichia coli C2566 using [3H]SAM as substrate incubated for 30 mins in presence of mGpppAC4 synthetic RNA by radioactive filter binding assay.
For experiment [2], the target named is Replicase polyprotein 1ab (Severe acute respiratory syndrome coronavirus 2) (UniProt P0DTD1). Briefly: Inhibition of N7-MTase activity of SARS-CoV-2 N-terminus hexahistidine tag nsp14 expressed in Escherichia coli C2566 at 5 uM using [3H]SAM as substrate incubated for 30 mins in presence of mGpppAC4 synthetic RNA by filter binding assay relative to control.

A short description of experiment [3]: Inhibition of N7-MTase activity of SARS-CoV N-terminus hexahistidine tag nsp14 expressed in Escherichia coli C2566 using [3H]SAM as substrate incubated for 30 mins in presence of mGpppAC4 synthetic RNA by radioactive filter binding assay. Further details: species or system Severe acute respiratory syndrome-related coronavirus.
In experiment [4] the target is Replicase polyprotein 1ab (Severe acute respiratory syndrome coronavirus 2) (UniProt P0DTD1). Briefly: Binding affinity to SARS-CoV-2 N-terminus hexahistidine tag nsp14 expressed in Escherichia coli C2566 assessed as change in melting temperature at 0.5 mM by SYPRO orange dye based thermal shift assay. In outline:
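nsp14 (freshly purified, 5 μM, in 20 mM Hepes pH 7.5, 150 mM NaCl, ≤5% DMSO) incubated with compound from 500 μM down to 8.4 nM (3-fold serial dilution) plus Sypro Orange 0.00056×. Melt ramp 1 °C per minute, 25–95 °C. Tm from Boltzmann fit; ΔTm taken against DMSO control. Duplicates; Kd from inflection of ΔTm versus concentration.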

Experiment [5] concerns Severe acute respiratory syndrome coronavirus 2. Briefly: Binding affinity to SARS-CoV N-terminus hexahistidine tag nsp14 expressed in Escherichia coli C2566 assessed as shift in melting temperature at >2 uM by SYPRO orange dye based thermal shift assay.
Experiment [6] in a line: Inhibition of human RNA N7-MTase expressed in Escherichia coli measured using [3H]SAM as substrate incubated for 30 mins in presence of mGpppAC4 synthetic RNA by radioactive filter binding assay.
Experiment [7] can be described thus: Selectivity index, ratio of IC50 for human RNA N7-MTase to IC50 for SARS-CoV-2 nsp14 N7-MTase activity using [3H]SAM as substrate incubated for 30 mins in presence of mGpppAC4 synthetic RNA by radioactive filter binding assay.
For a further experiment, the species on record is Homo sapiens. Briefly: Inhibition of human RNA N7-MTase expressed in Escherichia coli measured upto 50 uM using [3H]SAM as substrate incubated for 30 mins in presence of mGpppAC4 synthetic RNA by radioactive filter binding assay. The note with it: DDE = dose-dependent effect.
The target in experiment [8] is Replicase polyprotein 1ab (Severe acute respiratory syndrome coronavirus 2) (UniProt P0DTD1). Put plainly: Inhibition of N7-MTase activity of SARS-CoV-2 N-terminus hexahistidine tag nsp14 expressed in Escherichia coli C2566 assessed as fold change using [3H]SAM as substrate incubated for 30 mins in presence of mGpppAC4 synthetic RNA by radioactive filter binding assay.

Consider `Nc1ncnc2c1ncn2[C@@H]1O[C@H](CNS(=O)(=O)c2cccc([N+](=O)[O-])c2)[C@@H](O)[C@H]1O`, for which the IC50 (commonly the point on the concentration scale where inhibition reaches its midpoint) in experiment [1] stood at 3590 nM. In experiment [2], the inhibition (as a rule, the drop in the measured response relative to a control, in per cent) was 80%.
As for `Nc1ncnc2c1ncn2[C@@H]1O[C@H](CNS(=O)(=O)c2ccc(Br)c([N+](=O)[O-])c2)[C@@H](O)[C@H]1O`, in experiment [1], the IC50 was determined as 2900 nM. For the same molecule, in experiment [2], the inhibition turned out to be 85%.
On to `Nc1ncnc2c1ncn2[C@@H]1O[C@H](CNS(=O)(=O)c2ccc(Cl)c(Cl)c2)[C@@H](O)[C@H]1O`, for which, in experiment [1], the IC50 was found to be 482 nM. The inhibition in experiment [2] was determined as 87%.
With `CCN(C[C@H]1O[C@@H](n2cnc3c(N)ncnc32)[C@H](O)[C@@H]1O)S(=O)(=O)c1ccc(C)c([N+](=O)[O-])c1`, in [1], the IC50 was determined as 38 nM. In addition, in experiment [2], the inhibition came to 100%.
In the case of `Nc1ncnc2c1ncn2[C@@H]1O[C@H](CNS(=O)(=O)c2ccc(F)c([N+](=O)[O-])c2)[C@@H](O)[C@H]1O`, the IC50 in [1] is 4400 nM. Besides, in experiment [2], the inhibition amounted to 87%.
Regarding `COc1ccc(S(=O)(=O)NC[C@H]2O[C@@H](n3cnc4c(N)ncnc43)[C@H](O)[C@@H]2O)c([N+](=O)[O-])c1`, the IC50 in [3] amounted to 2600 nM; in experiment [1], 1400 nM. The inhibition in experiment [2] is 70%.
For `COc1ccc(S(=O)(=O)N(CCCCNc2cccc3ccccc23)C[C@H]2O[C@@H](n3cnc4c(N)ncnc43)[C@H](O)[C@@H]2O)cc1[N+](=O)[O-]`, the IC50 in [1] came out at 30 nM. Besides, the inhibition in [2] stood at 100%. Further, the ΔTm (as a rule, the shift of the melting midpoint relative to a reference) in [4] was 11 °C. For the same molecule, the result in experiment [5] was Active.
`COc1cc([N+](=O)[O-])ccc1S(=O)(=O)NC[C@H]1O[C@@H](n2cnc3c(N)ncnc32)[C@H](O)[C@@H]1O`: the IC50 in experiment [3] was found to be 25000 nM; in experiment [1], 5100 nM. For the same molecule, the inhibition in [2] was 77%.
As for `Nc1ncnc2c1ncn2[C@@H]1O[C@H](CNS(=O)(=O)c2cccc(Cl)c2)[C@@H](O)[C@H]1O`, in experiment [2], the inhibition turned out to be 20%.
In the case of `CCc1ccc(S(=O)(=O)NC[C@H]2O[C@@H](n3cnc4c(N)ncnc43)[C@H](O)[C@@H]2O)cc1[N+](=O)[O-]`, the IC50 in experiment [1] came to 244 nM. Moreover, in experiment [2], the inhibition worked out at 98%.
`Nc1ncnc2c1ncn2[C@@H]1O[C@H](CNS(=O)(=O)c2ccc([N+](=O)[O-])cc2Cl)[C@@H](O)[C@H]1O`: in experiment [2], the inhibition was determined as 21%.
`Nc1ncnc2c1ncn2[C@@H]1O[C@H](CNS(=O)(=O)c2ccc([N+](=O)[O-])cc2)[C@@H](O)[C@H]1O`: the half-maximal inhibitory concentration (IC50) worked out at 7600 nM in experiment [3] and 14100 nM in experiment [1]. For the same molecule, the inhibition in experiment [2] worked out at 25%.
For `CCN(C[C@H]1O[C@@H](n2cnc3c(N)ncnc32)[C@H](O)[C@@H]1O)S(=O)(=O)c1ccc(C(F)(F)F)cc1[N+](=O)[O-]`, in experiment [1], the IC50 was 5000 nM. Further, in experiment [2], the inhibition is 84%.
The corresponding values for `Cc1ccc(S(=O)(=O)NC[C@H]2O[C@@H](n3cnc4c(N)ncnc43)[C@H](O)[C@@H]2O)cc1Cl` are 344 nM and 90%.
For the molecule `Cc1ccc(S(=O)(=O)NC[C@H]2O[C@@H](n3cnc4c(N)ncnc43)[C@H](O)[C@@H]2O)cc1[N+](=O)[O-]`, in experiment [1], the IC50 was determined as 342 nM. For the same molecule, the inhibition in [2] was determined as 100%.
On to `CCN(C[C@H]1O[C@@H](n2cnc3c(N)ncnc32)[C@H](O)[C@@H]1O)S(=O)(=O)c1ccc(OC)c([N+](=O)[O-])c1`, for which the IC50 in experiment [1] worked out at 44 nM. Also, in [2], the inhibition worked out at 100%.
Consider `N#Cc1cc(S(=O)(=O)NC[C@H]2O[C@@H](n3cnc4c(N)ncnc43)[C@H](O)[C@@H]2O)ccc1F`, for which, in experiment [1], the IC50 was 899 nM. The inhibition in [2] was determined as 90%.
As for `CCOC(=O)CCCCN(C[C@H]1O[C@@H](n2cnc3c(N)ncnc32)[C@H](O)[C@@H]1O)S(=O)(=O)c1ccc(OC)c([N+](=O)[O-])c1`, in [1], the IC50 amounted to 114 nM. Also, in [2], the inhibition came out at 100%.
Consider `CCN(C[C@H]1O[C@@H](n2cnc3c(N)ncnc32)[C@H](O)[C@@H]1O)S(=O)(=O)c1ccc(C)c(Cl)c1`, for which the IC50 in experiment [1] worked out at 56 nM. Also, in [2], the inhibition worked out at 95%. The shift in melting temperature (ΔTm) in experiment [4] worked out at 11 °C. Moreover, in experiment [5], the result was Active.
As for `Nc1ncnc2c1ncn2[C@@H]1O[C@H](CNS(=O)(=O)c2ccc(Cl)cc2)[C@@H](O)[C@H]1O`, the IC50 in experiment [1] worked out at 13000 nM. For the same molecule, in [2], the inhibition was determined as 25%.
The corresponding values for `COc1ccc(S(=O)(=O)NC[C@H]2O[C@@H](n3cnc4c(N)ncnc43)[C@H](O)[C@@H]2O)cc1C#N` are 514 nM and 100%.
On to `Nc1ncnc2c1ncn2[C@@H]1O[C@H](CNS(=O)(=O)c2ccc(C(F)(F)F)cc2[N+](=O)[O-])[C@@H](O)[C@H]1O`, for which the results for the IC50 in experiment [3] and in [1] were 3300 nM and 3500 nM, respectively. Further, the inhibition in [2] stood at 60%.
On to `N#Cc1cc(S(=O)(=O)NC[C@H]2O[C@@H](n3cnc4c(N)ncnc43)[C@H](O)[C@@H]2O)ccc1Cl`, for which, in [1], the IC50 was 1010 nM. In addition, the inhibition in [2] was 100%.
For `CCN(C[C@H]1O[C@@H](n2cnc3c(N)ncnc32)[C@H](O)[C@@H]1O)S(=O)(=O)c1cccc(Cl)c1`, the IC50 in experiment [1] was found to be 442 nM. Moreover, the inhibition in [2] worked out at 65%.
The corresponding values for `COc1ccc(S(=O)(=O)NC[C@H]2O[C@@H](n3cnc4c(N)ncnc43)[C@H](O)[C@@H]2O)cc1[N+](=O)[O-]` are 146 nM and 90%.
As to `CCN(C[C@H]1O[C@@H](n2cnc3c(N)ncnc32)[C@H](O)[C@@H]1O)S(=O)(=O)c1ccc(OC)c(C#N)c1`, the figures for the IC50 in [1] and in [6] were 19 nM and 52800 nM, respectively. Also, the Ratio IC50 in experiment [7] is more than 2000. The inhibition in experiment [2] was 100%; in the experiment filed under Homo sapiens it was “Dde”. For the same molecule, the ΔTm in experiment [4] amounted to 11 °C. The fold change (FC) in experiment [8] is 2000. In [5], the outcome was Active.
Turning to `CCN(C[C@H]1O[C@@H](n2cnc3c(N)ncnc32)[C@H](O)[C@@H]1O)S(=O)(=O)c1cccc(C#N)c1`, the IC50 in experiment [1] is 960 nM. Besides, in experiment [2], the inhibition stood at 65%.
In the same order, the values of `CCN(C[C@H]1O[C@@H](n2cnc3c(N)ncnc32)[C@H](O)[C@@H]1O)S(=O)(=O)c1ccc(Br)c([N+](=O)[O-])c1` are 80 nM and 100%.
As for `N#Cc1cccc(S(=O)(=O)NC[C@H]2O[C@@H](n3cnc4c(N)ncnc43)[C@H](O)[C@@H]2O)c1`, the IC50 in experiment [1] was found to be 5300 nM. In addition, in experiment [2], the inhibition stood at 80%.
Take `CCN(C[C@H]1O[C@@H](n2cnc3c(N)ncnc32)[C@H](O)[C@@H]1O)S(=O)(=O)c1cccc([N+](=O)[O-])c1`: the IC50 in experiment [1] amounted to 516 nM. Besides, the inhibition in experiment [2] is 75%.
In the case of `Nc1ncnc2c1ncn2[C@@H]1O[C@H](CNS(=O)(=O)c2cccc([N+](=O)[O-])c2Cl)[C@@H](O)[C@H]1O`, the results for the IC50 in [3] and in experiment [1] were 1400 nM and 2100 nM, respectively. Moreover, in experiment [2], the inhibition came out at 75%.
Take `CCN(C[C@H]1O[C@@H](n2cnc3c(N)ncnc32)[C@H](O)[C@@H]1O)S(=O)(=O)c1ccc(Cl)c(Cl)c1`: the IC50 in experiment [1] turned out to be 100 nM. For the same molecule, in experiment [2], the inhibition turned out to be 100%.
Turning to `COc1ccc(S(=O)(=O)N(CCCCOC(C)=O)C[C@H]2O[C@@H](n3cnc4c(N)ncnc43)[C@H](O)[C@@H]2O)cc1[N+](=O)[O-]`, in [1], the IC50 was 80 nM. In addition, in experiment [2], the inhibition came to 100%.
